This is an account of results in ChEMBL document CHEMBL4325910, “Design and synthesis of rosiglitazone-ferulic acid-nitric oxide donor trihybrids for improving glucose tolerance” (Eur J Med Chem, 2019).

Activity calls are given as the source filed them. The rule behind the calls is not given here.

Data set [1] relates to Mus musculus. Kind of data set: Antidiabetic activity in spontaneous db/db BKS.Cg-Dock7m +/+ Leprdb/J mouse assessed as decrease in fasting blood glucose level at 10 mg/kg, po administered as daily dose via gavage for 18 days measured on day 9 post last dose by glucometric analysis. The class given is functional, organism-based. The method in brief: (§1)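 Male db/db mice (BKS.Cg-Dock7m +/+ Leprdb/J), 6 weeks old on purchase, randomized, n=8 per group. Dosed by gavage in 0.5% CMC-Na daily for 18 consecutive days. Vehicle-dosed db/db and C57BL/6 mice served as model and control. Fasting glucose was read by glucometer every three days. On day 12, after an overnight fast, 2 g/kg glucose was given orally. Blood glucose was read at 0–120 min and AUC calculated. Mean ± SEM.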

In data set [2] the test system is 3T3-L1. The data set can be described thus: Inhibition of MDA level in TNF-alpha-induced insulin resistant mouse 3T3L1 cells 10 uM after 48 hrs. It is filed as functional, cell-based. In short, it runs like this:
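3T3-L1 preadipocytes were differentiated, and mature adipocytes made insulin resistant with TNF-α (4 ng/mL) daily for 4 days. Cells were then treated in triplicate for 48 h, with or without 20 μM C-PTIO. Lysate GSH, SOD and MDA were measured with kits. Three experiments, mean ± SD.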

Data set [3] in a line: Metabolic stability in Sprague-Dawley rat plasma after 24 hrs by HPLC analysis.
For data set [4], the system named is Platelet. The data set can be described thus: Antiplatelet activity in platelet rich plasma (unknown origin) assessed as inhibition of arachidonic acid-induced platelet aggregation at 4 mM relative to control. The class given is functional.
A short description of data set [5]: Toxicity in spontaneous db/db BKS.Cg-Dock7m +/+ Leprdb/J mouse assessed as reduction in serum hematocrit value at 27 umol/kg, po administered as daily dose via gavage treated for 18 days. It is filed as organism-based. The conditions noted are these: in vivo, 432 h.
For data set [6], the system named is Platelet. The data set can be described thus: Antiplatelet activity in platelet rich plasma (unknown origin) assessed as inhibition of arachidonic acid-induced platelet aggregation at 2 mM relative to control. The class given is functional.
A short description of data set [7]: Toxicity in ICR mouse assessed mouse mortality at 500 mg/kg, po administered as single dose via gavage treated on day 1 and measured daily up to 14 days. The class given is organism-based. The following applies: in vivo, 336 h. In short, it runs like this:
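Mice of both sexes, 7 weeks old, were randomized and given one oral gavage dose on day 1. Dose levels were 500, 1000, 2000, 3000, 4000 or 5000 mg/kg, or 2000, 4000 and 5000 mg/kg, with n = 10 per group. Behaviour, health and mortality were checked daily for 14 days, and total deaths were counted on day 14. LD50 was calculated with 95% confidence limits.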

Data set [8] can be described thus: Metabolic stability in simulated gastric fluid at pH 1.5 measured after 16 hrs by HPLC analysis. It is filed as ADME. The following applies: read-out: Stability. The method in brief:
(§2)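 Gastric fluid was 1% pepsin in water, pH 1.5. Intestinal fluid was 1% trypsin with 0.68% KH2PO4, pH 6.8. Compound (100 mM DMSO stock) was diluted 1:1000 into each, in triplicate. Incubation was at 37 °C for 0, 2, 4, 6, 16 or 24 h. Acetonitrile (3 volumes) stopped it, then HPLC at 254 nm.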

A short description of data set [9]: Metabolic stability in simulated gastric fluid at pH 1.5 measured after 2 hrs by HPLC analysis. The class given is ADME. The following applies: read-out: Stability. The method in brief: as §2
Data set [10] deals with 3T3-L1. The data set can be described thus: Induction of nitric oxide production in TNF-alpha-induced insulin resistant mouse 3T3L1 cells at 3 to 10 uM after 0.5 to 6 hrs in presence of nitric oxide scavenger C-PTIO by DAF-FM-2DA dye-based fluorescence assay. It is filed as functional, cell-based. In short, it runs like this:
(§3)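 Insulin-resistant 3T3-L1 adipocytes (TNF-α 4 ng/mL, 4 days) were treated for varying times, with or without 20 μM C-PTIO. Vehicle was DMSO 0.1% or NaOH 10 μM. Cells were washed in KRP, loaded with 10 μM DAF-FM-2DA in pH 7.4 PBS at 37 °C for 30 min, and read at Ex/Em 485/515 nm. Three experiments.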

Data set [11] deals with Mus musculus. The data set can be described thus: Antidiabetic activity in spontaneous db/db BKS.Cg-Dock7m +/+ Leprdb/J mouse assessed as decrease in blood glucose AUC at 10 to 20 mg/kg, po administered as daily dose via gavage for 18 days measured on day 12 up to 120 mins post glucose challenge by oral glucose tolerance test. The class given is functional, organism-based. In short, it runs like this:
as §1

Data set [12] deals with Platelet. Kind of data set: Antiplatelet activity in platelet rich plasma (unknown origin) assessed as inhibition of ADP-induced platelet aggregation at 1.6 mM relative to control. The class given is functional.
Data set [13] in a line: Metabolic stability in human liver microsomes after 1 hrs in presence of NADPH by HPLC analysis. The conditions noted are these: read-out: Stability. It is filed as ADME, Microsome. The method in brief: (§4)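 Compound (100 mM DMSO stock) was added in triplicate to 0.1 M phosphate buffer pH 7.4 with 3.3 mM MgCl2 and human liver microsomes, then preincubated 5 min at 37 °C. NADPH (1.3 mM stock) was added and incubation continued 0, 0.5, 1, 2 or 6 h. Acetonitrile quench, then HPLC at 254 nm.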

The nature of data set [14]: Metabolic stability in simulated intestinal fluid at pH 6.8 measured after 16 hrs by HPLC analysis. The class given is ADME. The following applies: read-out: Stability. The method in brief: as §2
Data set [15] is described as follows: Metabolic stability in simulated intestinal fluid at pH 6.8 measured after 6 hrs by HPLC analysis. It is filed as ADME. The conditions noted are these: read-out: Stability. In short, it runs like this:
as §2

Data set [16] has as its system Platelet. Kind of data set: Antiplatelet activity in platelet rich plasma (unknown origin) assessed as inhibition of arachidonic acid-induced platelet aggregation at 0.8 mM relative to control. The class given is functional.
Data set [17] in a line: Metabolic stability in simulated intestinal fluid at pH 6.8 measured after 2 hrs by HPLC analysis. It is filed as ADME. The conditions noted are these: read-out: Stability. The method in brief:
as §2

A short description of data set [18]: Metabolic stability in human liver microsomes after 0.5 hrs in presence of NADPH by HPLC analysis. The class given is ADME, Microsome. The conditions noted are these: read-out: Stability. In short, it runs like this: as §4
A short description of data set [19]: Metabolic stability in simulated intestinal fluid at pH 6.8 measured immediately after compound addition by HPLC analysis. The following applies: read-out: Stability. The class given is ADME. The method in brief: as §2
For data set [20], the system named is Mus musculus. Kind of data set: Cardioprotective activity in db/db BKS.Cg-Dock7m +/+ Leprdb/J mouse assessed as decrease in serum cTnI level administered po as daily dose via gavage for 18 days by ELISA. It is filed as functional, organism-based. The method in brief: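 db/db mice were gavaged daily for 18 days in 0.5% CMC-Na, with vehicle-treated model and C57BL/6 control groups. Tail vein blood was collected and serum TNF-α and cTnI measured by commercial ELISA kits. Six individual experiments, mean ± SD, one-way ANOVA.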

In data set [21] the test system is Mus musculus. Kind of data set: Effect on lipid metabolism in spontaneous db/db BKS.Cg-Dock7m +/+ Leprdb/J mouse assessed as decrease in serum triglyceride level at 27 umol/kg, po administered as daily dose via gavage for 18 days. The class given is functional, organism-based. In short, it runs like this: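 db/db mice were gavaged daily for 18 days in 0.5% CMC-Na (n=8 per group), with a vehicle model group. On day 19, blood was collected and serum prepared by centrifugation. Serum triglyceride and HDL were then measured.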

The test system of data set [22] is Platelet. Kind of data set: Antiplatelet activity in platelet rich plasma (unknown origin) assessed as inhibition of arachidonic acid-induced platelet aggregation at 0.05 mM relative to control. It is filed as functional.
Data set [23] can be described thus: Metabolic stability in simulated gastric fluid at pH 1.5 measured after 4 hrs by HPLC analysis. The conditions noted are these: read-out: Stability. The class given is ADME. In short, it runs like this:
as §2

The subject of data set [24] is Mus musculus. Kind of data set: Antidiabetic activity in spontaneous db/db BKS.Cg-Dock7m +/+ Leprdb/J mouse assessed as decrease in fasting blood glucose level at 10 to 20 mg/kg, po administered as daily dose via gavage for 18 days measured on day 9 post last dose by glucometric analysis. It is filed as functional, organism-based. In short, it runs like this: as §1

In data set [25] the test system is 3T3-L1. The data set can be described thus: Induction of nitric oxide production in TNF-alpha-induced insulin resistant mouse 3T3L1 cells at 3 to 10 uM after 0.5 to 6 hrs by DAF-FM-2DA dye based fluorescence assay. The class given is functional, cell-based. The method in brief: as §3

As to `CN(CCOc1ccc(CC2SC(=O)NC2=O)cc1)c1ccccn1` (stereo not given) [ROSIGLITAZONE], the result in the data set with Mus musculus [1] was Active. For the same compound, in the data set with 3T3-L1 [2], the inhibition result is “Active”. The compound further displayed a Stability in [3] of 39%. In addition, in the data set on Platelet [4], the inhibition at 4000 µM is 42.2%. In addition, the Activity entry in [5] is “Toxic”; in [7], “Non-Toxic”. In addition, in the data set on Platelet [6], the inhibition at 2000 µM is 28%.
With `CCN(CC)/[N+]([O-])=N/OCOC(=O)/C=C/c1ccc(OC(=O)OCN2C(=O)SC(Cc3ccc(OCCN(C)c4ccccn4)cc3)C2=O)c(OC)c1` (stereo not given), the remaining at 16 h is 86.6% in data set [8] and 85.8% in data set [14]. In addition, the remaining at 2 h in [9] is 99.8%; in [17], 97.7%. In addition, the outcome in the data set with 3T3-L1 [10] was inactive. The result in the data set with Mus musculus [11], in the data set with Mus musculus [21], with Mus musculus [24] and with 3T3-L1 [25] was Active. Besides, the inhibition at 1600 µM with Platelet [12] is 47%. In addition, the remaining at 1 h in data set [13] was found to be 89.9%. Also, the remaining at 6 h in [15] is 87.6%. Besides, the inhibition at 800 µM with Platelet [16] was 51.6%. Moreover, the remaining at 0.5 h in data set [18] was found to be 94.3%. In addition, the remaining at 0 h in data set [19] is 100%. Also, the Activity entry in the data set on Mus musculus [20] is “Dose-dependent effect”. Further, the inhibition at 50 µM in the data set with Platelet [22] was 9.2%. Also, in data set [23], the remaining at 4 h was 97%.
